Consider 14 compounds from ChEMBL document CHEMBL3576840, “Helical Antimicrobial Sulfono-γ-AApeptides” (J Med Chem, 2015).

In brackets after ≈: the same amount, converted by molar mass. Residues, ends and D or L forms follow the SMILES beside them.

The test system of one series is Staphylococcus aureus. Description: Antimicrobial activity against methicillin-resistant Staphylococcus aureus ATCC 33592 after 16 hrs. The conditions noted are these: ATCC 33592, 16 h. Type of series: functional.
The subject of series [1] is Staphylococcus epidermidis. In words: Antimicrobial activity against methicillin-resistant Staphylococcus epidermidis RP62A after 16 hrs. Type of series: functional.
The test system of a further series is Enterococcus faecalis. Description: Antimicrobial activity against Enterococcus faecalis ATCC 700802 after 16 hrs. The conditions noted are these: ATCC 700802, 16 h. The format is functional. In outline: (§1)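 Broth microdilution: overnight cultures were reinoculated at 1:100, grown to mid-log phase, and diluted to 1 × 10^6 CFU/mL. Cells were mixed 1:1 with serial dilutions […] and incubated 16 h at 37 °C, then read at 600 nm. MIC is the lowest concentration with no growth. Repeated multiple times, in duplicate.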

For the next series, the system named is Pseudomonas aeruginosa. In words: Antimicrobial activity against Pseudomonas aeruginosa ATCC 27853 after 16 hrs. Type of series: functional. The conditions noted are these: ATCC 27853, 16 h. In outline:
as §1

The next series deals with Escherichia. Description: Antimicrobial activity against Escherichia ATCC 25922 after 16 hrs. The format is functional. Conditions: ATCC 25922, 16 h. A digest of the protocol: as §1
Series [2] in a line: Induction of hemolysis in human RBCs incubated for 1 hr. The conditions noted are these: red blood cells. The format is cell-based, Erythrocyte. A digest of the protocol: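 Fresh K2EDTA human RBCs were washed in PBS until the supernatant was clear and diluted to a 5% v/v suspension. This was mixed with equal volumes of compound dilutions for 1 h at 37 °C, centrifuged, and supernatant absorbance read at 360 nm. Hemolysis was normalized between PBS (0%) and 2% Triton X-100 (100%) controls. At least three repeats, in duplicate.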

As for `CC(=O)N[C@@H](CC(C)C)CN(CC(=O)N[C@@H](CC(C)C)CN(CC(=O)N[C@@H](CC(C)C)CN(CC(=O)N[C@@H](CCCCN)CN(CC(=O)N[C@@H](CC(C)C)CN(CC(=O)N[C@@H](CC(C)C)CN(CC(=O)N[C@@H](CC(C)C)CN(CC(=O)N[C@@H](CCCCN)CN(CC(N)=O)S(=O)(=O)CCN)S(=O)(=O)CC(C)C)S(=O)(=O)CCN)S(=O)(=O)CC(C)C)S(=O)(=O)CCN)S(=O)(=O)CC(C)C)S(=O)(=O)CCN)S(=O)(=O)CC(C)C`, the minimum inhibitory concentration (MIC) in the series with Staphylococcus aureus is over 50 µg/mL; in series [1], 12 µg/mL (≈ 5.34 µM); in the series on Enterococcus faecalis, over 50 µg/mL; in the series with Pseudomonas aeruginosa it was 50 µg/mL (≈ 22.2 µM); against Escherichia, 25 µg/mL (≈ 11.1 µM). The HC50 at 1 h in series [2] is over 250 µg/mL.

`NCCCC[C@@H](CN(CC(N)=O)S(=O)(=O)CCN)NC(=O)CN(C[C@H](Cc1ccccc1)NC(=O)CN(C[C@H](Cc1ccccc1)NC(=O)CN(C[C@@H](N)Cc1ccccc1)S(=O)(=O)Cc1ccccc1)S(=O)(=O)CCN)S(=O)(=O)Cc1ccccc1`: the MIC with Staphylococcus aureus was over 50 µg/mL; in series [1], 20 µg/mL (≈ 15.6 µM); with Enterococcus faecalis, over 50 µg/mL; with Pseudomonas aeruginosa, over 50 µg/mL; in the series with Escherichia, 25 µg/mL (≈ 19.5 µM). The HC50 at 1 h in series [2] is over 250 µg/mL.

Take `CC(=O)N[C@@H](CCCCN)CN(CC(=O)N[C@@H](Cc1ccccc1)CN(CC(=O)N[C@@H](CCCCN)CN(CC(=O)N[C@@H](Cc1ccccc1)CN(CC(=O)N[C@@H](CCCCN)CN(CC(=O)N[C@@H](Cc1ccccc1)CN(CC(=O)N[C@@H](CCCCN)CN(CC(=O)N[C@@H](Cc1ccccc1)CN(CC(N)=O)S(=O)(=O)Cc1ccccc1)S(=O)(=O)CCN)S(=O)(=O)Cc1ccccc1)S(=O)(=O)Cc1ccccc1)S(=O)(=O)Cc1ccccc1)S(=O)(=O)CCN)S(=O)(=O)Cc1ccccc1)S(=O)(=O)Cc1ccccc1`: the minimal inhibitory concentration (MIC) against Staphylococcus aureus stood at 5 µg/mL (≈ 1.89 µM); in series [1], 2 µg/mL (≈ 0.756 µM); against Enterococcus faecalis, 10 µg/mL (≈ 3.78 µM); against Pseudomonas aeruginosa, 20 µg/mL (≈ 7.56 µM); in the series with Escherichia it was 3 µg/mL (≈ 1.13 µM). Also, in series [2], the concentration for 50% haemolysis (HC50) at 1 h was 80 µg/mL.

As for `NCCCC[C@@H](CN(CC(N)=O)S(=O)(=O)CCN)NC(=O)CN(C[C@H](Cc1ccccc1)NC(=O)CN(C[C@H](Cc1ccccc1)NC(=O)CN(C[C@H](Cc1ccccc1)NC(=O)CN(C[C@H](CCCCN)NC(=O)CN(C[C@H](Cc1ccccc1)NC(=O)CN(C[C@@H](N)Cc1ccccc1)S(=O)(=O)CCN)S(=O)(=O)Cc1ccccc1)S(=O)(=O)CCN)S(=O)(=O)Cc1ccccc1)S(=O)(=O)CCN)S(=O)(=O)Cc1ccccc1`, the minimal inhibitory concentration (MIC) in the series with Staphylococcus aureus was 3 µg/mL (≈ 1.36 µM); in series [1], 3 µg/mL (≈ 1.36 µM); against Enterococcus faecalis, over 50 µg/mL; against Pseudomonas aeruginosa it was 12 µg/mL (≈ 5.45 µM); with Escherichia, 12 µg/mL (≈ 5.45 µM). The compound further yielded an HC50 at 1 h in series [2] of over 250 µg/mL.

Turning to `NCCCC[C@@H](CN(CC(N)=O)S(=O)(=O)CCN)NC(=O)CN(C[C@H](Cc1ccccc1)NC(=O)CN(C[C@H](Cc1ccccc1)NC(=O)CN(C[C@H](Cc1ccccc1)NC(=O)CN(C[C@H](CCCCN)NC(=O)CN(C[C@@H](N)Cc1ccccc1)S(=O)(=O)Cc1ccccc1)S(=O)(=O)CCN)S(=O)(=O)Cc1ccccc1)S(=O)(=O)CCN)S(=O)(=O)Cc1ccccc1`, the MIC against Staphylococcus aureus was 6 µg/mL (≈ 3.15 µM); in series [1], 3 µg/mL (≈ 1.58 µM); with Enterococcus faecalis, over 50 µg/mL; against Pseudomonas aeruginosa, 25 µg/mL (≈ 13.1 µM); with Escherichia, 12 µg/mL (≈ 6.3 µM). In series [2], the 50% haemolytic concentration (HC50) at 1 h was over 250 µg/mL.

Regarding `CC(=O)N[C@@H](CC(C)C)CN(CC(=O)N[C@@H](CC(C)C)CN(CC(=O)N[C@@H](CC(C)C)CN(CC(=O)N[C@@H](CC(C)C)CN(CC(=O)N[C@@H](CC(C)C)CN(CC(=O)N[C@@H](CC(C)C)CN(CC(=O)N[C@@H](CC(C)C)CN(CC(=O)N[C@@H](CC(C)C)CN(CC(N)=O)S(=O)(=O)CCN)S(=O)(=O)CCN)S(=O)(=O)CCN)S(=O)(=O)CCN)S(=O)(=O)CCN)S(=O)(=O)CCN)S(=O)(=O)CCN)S(=O)(=O)CCN`, the MIC (with Staphylococcus aureus; in series [1]; in the series on Enterococcus faecalis; in the series on Pseudomonas aeruginosa; against Escherichia) was over 50 µg/mL in each case.

In the case of `CC(=O)N[C@@H](CCCCN)CN(CC(=O)N[C@@H](CCCCN)CN(CC(=O)N[C@@H](CCCCN)CN(CC(=O)N[C@@H](CCCCN)CN(CC(=O)N[C@@H](CCCCN)CN(CC(=O)N[C@@H](CCCCN)CN(CC(=O)N[C@@H](CCCCN)CN(CC(=O)N[C@@H](CCCCN)CN(CC(N)=O)S(=O)(=O)Cc1ccccc1)S(=O)(=O)Cc1ccccc1)S(=O)(=O)Cc1ccccc1)S(=O)(=O)Cc1ccccc1)S(=O)(=O)Cc1ccccc1)S(=O)(=O)Cc1ccccc1)S(=O)(=O)Cc1ccccc1)S(=O)(=O)Cc1ccccc1`, the MIC (in the series on Staphylococcus aureus; in series [1]; against Enterococcus faecalis; against Pseudomonas aeruginosa; against Escherichia) was over 50 µg/mL each time.

On to `NCCCC[C@H](N)CN(CC(=O)N[C@@H](Cc1ccccc1)CN(CC(=O)N[C@@H](CCCCN)CN(CC(=O)N[C@@H](Cc1ccccc1)CN(CC(=O)N[C@@H](CCCCN)CN(CC(=O)N[C@@H](Cc1ccccc1)CN(CC(=O)N[C@@H](CCCCN)CN(CC(=O)N[C@@H](Cc1ccccc1)CN(CC(N)=O)S(=O)(=O)Cc1ccccc1)S(=O)(=O)CCN)S(=O)(=O)Cc1ccccc1)S(=O)(=O)Cc1ccccc1)S(=O)(=O)Cc1ccccc1)S(=O)(=O)CCN)S(=O)(=O)Cc1ccccc1)S(=O)(=O)Cc1ccccc1`, for which the MIC in the series on Staphylococcus aureus was 3 µg/mL (≈ 1.15 µM); in series [1], 2 µg/mL (≈ 0.769 µM); in the series with Enterococcus faecalis, 10 µg/mL (≈ 3.84 µM); in the series on Pseudomonas aeruginosa, 15 µg/mL (≈ 5.76 µM); in the series with Escherichia it was 3 µg/mL (≈ 1.15 µM). Further, the 50% haemolytic concentration (HC50) at 1 h in series [2] was 120 µg/mL.

On to `NCCCC[C@H](N)CN(CC(=O)N[C@@H](Cc1ccccc1)CN(CC(=O)N[C@@H](Cc1ccccc1)CN(CC(=O)N[C@@H](Cc1ccccc1)CN(CC(=O)N[C@@H](CCCCN)CN(CC(N)=O)S(=O)(=O)CCN)S(=O)(=O)Cc1ccccc1)S(=O)(=O)CCN)S(=O)(=O)Cc1ccccc1)S(=O)(=O)CCN`, for which the MIC against Staphylococcus aureus was over 50 µg/mL; in series [1], 20 µg/mL (≈ 12.8 µM); in the series on Enterococcus faecalis, over 50 µg/mL; in the series on Pseudomonas aeruginosa, over 50 µg/mL; in the series on Escherichia it was 25 µg/mL (≈ 16 µM). Further, in series [2], the HC50 at 1 h is over 250 µg/mL.

As to `CC(C)C[C@H](N)CN(CC(=O)N[C@@H](CC(C)C)CN(CC(=O)N[C@@H](CC(C)C)CN(CC(=O)N[C@@H](CCCCN)CN(CC(=O)N[C@@H](CC(C)C)CN(CC(=O)N[C@@H](CC(C)C)CN(CC(=O)N[C@@H](CC(C)C)CN(CC(=O)N[C@@H](CCCCN)CN(CC(N)=O)S(=O)(=O)CCN)S(=O)(=O)CC(C)C)S(=O)(=O)CCN)S(=O)(=O)CC(C)C)S(=O)(=O)CCN)S(=O)(=O)CC(C)C)S(=O)(=O)CCN)S(=O)(=O)CC(C)C`, the MIC is over 50 µg/mL in the series on Staphylococcus aureus; 12 µg/mL (≈ 5.44 µM) in series [1]; over 50 µg/mL against Enterococcus faecalis; 50 µg/mL (≈ 22.7 µM) in the series with Pseudomonas aeruginosa; 12 µg/mL (≈ 5.44 µM) in the series on Escherichia. For the same compound, the HC50 at 1 h in series [2] is over 250 µg/mL.

As for `CC(=O)N[C@@H](CCCCN)CN(CC(=O)N[C@@H](Cc1ccccc1)CN(CC(=O)N[C@@H](CCCCN)CN(CC(=O)N[C@@H](Cc1ccccc1)CN(CC(=O)N[C@@H](CCCCN)CN(CC(=O)N[C@@H](Cc1ccccc1)CN(CC(=O)N[C@@H](CCCCN)CN(CC(=O)N[C@@H](Cc1ccccc1)CN(CC(N)=O)S(=O)(=O)Cc1ccccc1)S(=O)(=O)CCN)S(=O)(=O)Cc1ccccc1)S(=O)(=O)CCN)S(=O)(=O)Cc1ccccc1)S(=O)(=O)CCN)S(=O)(=O)Cc1ccccc1)S(=O)(=O)CCN`, the minimum inhibitory concentration (MIC) was 12 µg/mL (≈ 4.71 µM) against Staphylococcus aureus; 4 µg/mL (≈ 1.57 µM) in series [1]; 6 µg/mL (≈ 2.35 µM) against Enterococcus faecalis; over 50 µg/mL in the series on Pseudomonas aeruginosa; 6 µg/mL (≈ 2.35 µM) against Escherichia. In addition, in series [2], the HC50 at 1 h came to 150 µg/mL.

Consider `CC(=O)N[C@@H](Cc1ccccc1)CN(CC(=O)N[C@@H](Cc1ccccc1)CN(CC(=O)N[C@@H](Cc1ccccc1)CN(CC(=O)N[C@@H](Cc1ccccc1)CN(CC(=O)N[C@@H](Cc1ccccc1)CN(CC(=O)N[C@@H](Cc1ccccc1)CN(CC(=O)N[C@@H](Cc1ccccc1)CN(CC(=O)N[C@@H](Cc1ccccc1)CN(CC(N)=O)S(=O)(=O)CCN)S(=O)(=O)CCN)S(=O)(=O)CCN)S(=O)(=O)CCN)S(=O)(=O)CCN)S(=O)(=O)CCN)S(=O)(=O)CCN)S(=O)(=O)CCN`, for which the MIC is 25 µg/mL (≈ 10.3 µM) against Staphylococcus aureus; 6 µg/mL (≈ 2.46 µM) in series [1]; 50 µg/mL (≈ 20.5 µM) against Enterococcus faecalis; over 50 µg/mL with Pseudomonas aeruginosa; over 50 µg/mL with Escherichia. Further, the HC50 at 1 h in series [2] is over 250 µg/mL.

With `CC[C@H](C)[C@H](NC(=O)CN)C(=O)NCC(=O)N[C@@H](CCCCN)C(=O)N[C@@H](Cc1ccccc1)C(=O)N[C@@H](CC(C)C)C(=O)N[C@@H](CCCCN)C(=O)N[C@@H](CCCCN)C(=O)N[C@@H](C)C(=O)N[C@@H](CCCCN)C(=O)N[C@@H](CCCCN)C(=O)N[C@@H](Cc1ccccc1)C(=O)NCC(=O)N[C@@H](CCCCN)C(=O)N[C@@H](C)C(=O)N[C@@H](Cc1ccccc1)C(=O)N[C@H](C(=O)N[C@@H](CCCCN)C(=O)N[C@H](C(=O)N[C@@H](CC(C)C)C(=O)N[C@@H](CCCCN)C(=O)N[C@@H](CCCCN)C(N)=O)[C@@H](C)CC)C(C)C` [PEXIGANAN] (H-GIGKFLKKAKKFGKAFVKILKK-NH2), the MIC against Staphylococcus aureus stood at 16 µg/mL (≈ 6.46 µM); in series [1] it was 8 µg/mL (≈ 3.23 µM); in the series with Enterococcus faecalis, 32 µg/mL (≈ 12.9 µM); against Pseudomonas aeruginosa, 16 µg/mL (≈ 6.46 µM); in the series with Escherichia, 8 µg/mL (≈ 3.23 µM).

For the compound `NCCCC[C@@H](CN(CC(N)=O)S(=O)(=O)CCN)NC(=O)CN(C[C@@H](N)Cc1ccccc1)S(=O)(=O)Cc1ccccc1`, the MIC (in the series with Staphylococcus aureus; in series [1]; in the series on Enterococcus faecalis; in the series on Pseudomonas aeruginosa; against Escherichia) was over 50 µg/mL each time.

By MIC is commonly meant the lowest concentration found to suppress growth. What is called HC50 is the concentration that lyses half of the red blood cells.
